From ChEMBL document CHEMBL4339200, “Structure-based Discovery of Phenyl (3-Phenylpyrrolidin-3-yl)sulfones as Selective, Orally Active RORγt Inverse Agonists” (ACS Med Chem Lett, 2019)
The source made the active and inactive calls. The calls are words filed in the database; no cut-off is given here.

Legend:
[1] = test system: Mus musculus; experiment: Inhibition of IL2/IL23-induced IL6 production in po bid dosed C57BL/6 mouse treated 30 mins prior to 24 hrs IL2 challenge followed by IL2/IL23 addition at 0,7 and 23 hrs measured after 7 hrs post last IL2/IL23 challenge; type: functional, organism-based
How it was run: (§1)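 Naive mice were challenged three times with IL-2 plus IL-23 (first at 0 and 7 h) and dosed orally bid at 5, 15 or 50 mg/kg. Serum cytokines were measured 7 h after the final IL-2/IL-23 administration. An anti-IL-23 antibody served as positive control.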

[2] = Protein binding in mouse plasma assessed as unbound fraction; type: ADME, cell-free
[3] = Tmax in Balb/c mouse at 10 mg/kg, po; type: ADME, organism-based; settings: in vivo
How it was run: (§2)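 Balb/c mice given a single intravenous dose of 2 mg/kg or an oral dose of 10 mg/kg. Plasma exposure was followed to derive Cmax, Tmax, AUC, t1/2, clearance, Vss and oral bioavailability (F).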

[4] = molecular target: Cytochrome P450 2D6 (Homo sapiens, UniProt P10635); experiment: Inhibition of CYP2D6 (unknown origin); type: ADME
Sequence of Cytochrome P450 2D6 (P10635 whole entry): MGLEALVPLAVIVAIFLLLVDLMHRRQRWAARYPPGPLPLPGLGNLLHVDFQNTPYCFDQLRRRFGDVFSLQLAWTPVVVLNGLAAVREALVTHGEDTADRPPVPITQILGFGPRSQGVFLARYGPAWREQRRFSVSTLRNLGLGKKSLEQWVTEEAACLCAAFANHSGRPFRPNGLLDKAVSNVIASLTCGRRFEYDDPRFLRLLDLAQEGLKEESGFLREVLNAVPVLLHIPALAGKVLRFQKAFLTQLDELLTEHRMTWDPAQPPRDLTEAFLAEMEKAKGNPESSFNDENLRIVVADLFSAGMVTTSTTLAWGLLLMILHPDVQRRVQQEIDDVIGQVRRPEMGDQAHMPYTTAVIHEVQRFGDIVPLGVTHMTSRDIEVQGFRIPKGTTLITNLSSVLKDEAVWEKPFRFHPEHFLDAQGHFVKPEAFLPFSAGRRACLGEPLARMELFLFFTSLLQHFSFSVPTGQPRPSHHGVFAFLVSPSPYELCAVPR

[5] = molecular target: T1, Nuclear receptor subfamily 1 group I member 2 (Homo sapiens, UniProt O75469); experiment: Transactivation of PXR in human HepG2 cells; type: ADME, cell-based
T1 sequence (O75469 whole entry): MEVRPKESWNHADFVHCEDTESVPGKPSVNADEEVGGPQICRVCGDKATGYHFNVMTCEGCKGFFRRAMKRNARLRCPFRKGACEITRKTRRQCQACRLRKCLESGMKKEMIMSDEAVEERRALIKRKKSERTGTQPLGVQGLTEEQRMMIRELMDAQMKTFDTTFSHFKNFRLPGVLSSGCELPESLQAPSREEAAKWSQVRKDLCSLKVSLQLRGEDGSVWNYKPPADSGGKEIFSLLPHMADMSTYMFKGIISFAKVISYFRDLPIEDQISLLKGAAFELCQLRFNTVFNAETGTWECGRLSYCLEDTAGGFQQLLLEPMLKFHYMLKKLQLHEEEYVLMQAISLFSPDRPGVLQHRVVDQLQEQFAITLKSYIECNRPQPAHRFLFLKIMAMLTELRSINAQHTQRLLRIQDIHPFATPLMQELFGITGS

[6] = molecular target: Cytochrome P450 2C9 (Homo sapiens, UniProt P11712); experiment: Inhibition of CYP2C9 (unknown origin); type: ADME
Sequence of Cytochrome P450 2C9 (P11712 whole entry): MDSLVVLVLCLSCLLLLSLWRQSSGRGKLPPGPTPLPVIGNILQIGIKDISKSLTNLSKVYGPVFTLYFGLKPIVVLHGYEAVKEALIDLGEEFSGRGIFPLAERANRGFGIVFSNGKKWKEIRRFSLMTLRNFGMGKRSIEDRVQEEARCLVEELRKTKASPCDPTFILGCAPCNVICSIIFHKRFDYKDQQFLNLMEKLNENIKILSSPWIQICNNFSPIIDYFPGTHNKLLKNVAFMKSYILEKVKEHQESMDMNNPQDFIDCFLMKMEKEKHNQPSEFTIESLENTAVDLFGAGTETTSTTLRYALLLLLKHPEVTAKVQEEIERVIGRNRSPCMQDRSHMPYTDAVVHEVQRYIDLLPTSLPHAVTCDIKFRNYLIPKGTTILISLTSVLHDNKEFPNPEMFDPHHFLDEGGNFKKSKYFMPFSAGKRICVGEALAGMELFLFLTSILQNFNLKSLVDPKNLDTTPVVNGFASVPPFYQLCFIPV

[7] = test system: Mus musculus; experiment: Inhibition of IL2/IL23-induced IL17F production in C57BL/6 mouse at 50 mg/kg, po bid treated 30 mins prior to 24 hrs IL2 challenge followed by IL2/IL23 addition at 0,7 and 23 hrs measured after 7 hrs post last IL2/IL23 challenge relative to control; type: functional; settings: C57BL/6, po; how it was run: as §1
[8] = molecular target: T2, PXR (NR1I2) (Homo sapiens, UniProt O75469); experiment: Transactivation of PXR in human HepG2 cells relative to rifampicin; type: ADME, cell-based; settings: read-out: %max
T2 sequence (O75469 whole entry): T1 sequence (O75469 whole entry)

[9] = molecular target: T3, Oxysterols receptor LXR-alpha (Homo sapiens, UniProt Q13133); experiment: Agonist activity at LXRalpha (unknown origin) expressed in African green monkey CV1 cells; type: cell-based
T3 sequence (Q13133 whole entry): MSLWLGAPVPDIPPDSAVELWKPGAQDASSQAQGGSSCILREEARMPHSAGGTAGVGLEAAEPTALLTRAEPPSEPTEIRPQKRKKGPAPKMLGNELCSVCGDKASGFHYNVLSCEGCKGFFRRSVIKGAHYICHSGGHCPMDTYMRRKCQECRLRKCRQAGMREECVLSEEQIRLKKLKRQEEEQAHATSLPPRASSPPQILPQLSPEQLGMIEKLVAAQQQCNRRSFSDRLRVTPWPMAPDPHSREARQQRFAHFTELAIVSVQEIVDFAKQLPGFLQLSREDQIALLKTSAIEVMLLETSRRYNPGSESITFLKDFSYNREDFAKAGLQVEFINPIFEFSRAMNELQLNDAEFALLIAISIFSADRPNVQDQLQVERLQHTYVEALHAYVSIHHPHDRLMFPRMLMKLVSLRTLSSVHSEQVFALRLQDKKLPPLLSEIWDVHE

[10] = AUC in Balb/c mouse at 10 mg/kg, po; type: ADME, organism-based; settings: in vivo; how it was run: as §2
[11] = molecular target: T4, Nuclear receptor ROR-beta (Homo sapiens) (UniProt Q92753); experiment: Inverse agonist activity at GAL4-fused RORbeta LBD (200 to 559 residues) (unknown origin) expressed in human Jurkat cells measured after 18 hrs by native IL17 promoter driven steady-glo luciferase assay; type: cell-based
T4 sequence (whole entry): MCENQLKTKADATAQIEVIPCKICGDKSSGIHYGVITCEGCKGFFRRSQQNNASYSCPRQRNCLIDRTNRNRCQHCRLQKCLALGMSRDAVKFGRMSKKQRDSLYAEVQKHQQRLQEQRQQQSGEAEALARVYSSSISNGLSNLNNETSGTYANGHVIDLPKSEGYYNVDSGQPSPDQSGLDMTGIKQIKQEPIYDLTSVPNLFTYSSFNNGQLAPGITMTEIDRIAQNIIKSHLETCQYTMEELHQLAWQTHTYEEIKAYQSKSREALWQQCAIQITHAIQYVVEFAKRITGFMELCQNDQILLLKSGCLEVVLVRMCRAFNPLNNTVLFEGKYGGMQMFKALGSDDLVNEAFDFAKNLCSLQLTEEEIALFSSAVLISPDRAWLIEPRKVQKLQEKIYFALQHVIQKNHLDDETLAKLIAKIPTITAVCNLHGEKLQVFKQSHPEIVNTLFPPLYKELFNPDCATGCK

[12] = molecular target: T5, Nuclear receptor ROR-alpha (Homo sapiens) (UniProt P35398); experiment: Inverse agonist activity at GAL4-fused RORalpha LBD (272 to 556 residues) (unknown origin) expressed in human Jurkat cells measured after 18 hrs by native IL17 promoter driven steady-glo luciferase assay; type: cell-based
T5 sequence (whole entry): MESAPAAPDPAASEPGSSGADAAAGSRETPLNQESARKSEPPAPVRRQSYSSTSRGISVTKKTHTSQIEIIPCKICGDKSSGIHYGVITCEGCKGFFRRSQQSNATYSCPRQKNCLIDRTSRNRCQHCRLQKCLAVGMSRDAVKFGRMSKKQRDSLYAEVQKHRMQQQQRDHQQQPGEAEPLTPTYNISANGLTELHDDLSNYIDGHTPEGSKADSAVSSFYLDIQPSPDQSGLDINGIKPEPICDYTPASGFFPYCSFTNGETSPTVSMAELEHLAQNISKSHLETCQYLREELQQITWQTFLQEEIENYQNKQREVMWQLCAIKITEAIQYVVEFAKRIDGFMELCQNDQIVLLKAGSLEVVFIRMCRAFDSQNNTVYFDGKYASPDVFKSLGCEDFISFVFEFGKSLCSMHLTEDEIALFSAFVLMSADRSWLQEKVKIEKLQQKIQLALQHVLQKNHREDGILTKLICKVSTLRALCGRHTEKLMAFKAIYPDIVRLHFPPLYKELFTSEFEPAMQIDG

[13] = test system: Mus musculus; experiment: Inhibition of IL2/IL23-induced IL17A production in po bid dosed C57BL/6 mouse treated 30 mins prior to 24 hrs IL2 challenge followed by IL2/IL23 addition at 0,7 and 23 hrs measured after 7 hrs post last IL2/IL23 challenge; type: functional, organism-based; how it was run: as §1
[14] = Permeability in human Caco2 cells; type: ADME, cell-based; settings: Caco-2, read-out: permeability
How it was run: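 Caco-2 monolayer permeability, reported as permeation coefficient in nm/s; an efflux ratio was also determined.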

- fraction unbound [2]: 0.105
- Tmax [3]: 2 h
- IC50 [4]: > 20 µM
- EC50 [5]: > 50 µM
- IC50 [6]: > 20 µM
- Emax [8]: 18%
- EC50 [9]: > 7.5 µM
- AUC [10]: 36.6 µM·h
- Activity [11]: inactive
- Activity [12]: inactive
- Papp [14]: 12 ×10⁻⁶ cm/s
Structure (SMILES): O=C(O)[C@H]1CC[C@H](C(=O)N2CC[C@](c3ccc(C(F)(C(F)(F)F)C(F)(F)F)cc3)(S(=O)(=O)c3ccc(F)cc3)C2)CC1
- inhibition [1]: Dose-dependent effect
- inhibition in vivo at 50 mg/kg [7]: 98%
- inhibition [13]: Dose-dependent effect
